{"source": "paper PMC4090259", "about": "(Stem cell research, 2014)", "key": {"[1]": {"tested_on": "various cancer cell lines", "settings": "literature values for various cancer cell lines; ref Chauffert & Dimanche-Boitrel 1998; Lee et al. 2008; Meli et al. 2012; cited from earlier work"}, "[2]": {"tested_on": "ReNcell CX neural progenitor cell line", "settings": "cited from earlier work"}, "ReNcell VM cells [3]": {"tested_on": "ReNcell VM cells", "assay_type": "cell-based, human"}, "[4]": {"tested_on": "ReNcell VM differentiated progeny (astrocytic phenotype)", "assay_type": "cell-based, human"}, "ReNcell VM cells [5]": {"tested_on": "ReNcell VM cells", "assay": "Cytotoxicity in 2D ReNcell VM cultures, 96-well plate format", "assay_type": "cell-based", "settings": "Homo sapiens", "how_it_was_run": "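Human neural stem cells seeded at 5,000 cells/well and left to attach for at least 5 h. Doses made by 4-fold serial dilution from the highest dose, each holding 0.5% DMSO vehicle. Viability read by MTT: 2.5 mg/ml MTT solution added, 3 h under culture conditions, supernatant removed, formazan dissolved in DMSO, absorbance at 590 nm with 690 nm reference.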"}, "Hep3B": {"tested_on": "Hep3B", "settings": "when P450 metabolism was absent; ref Lee et al. 2008; cited from earlier work"}}, "note": "Like-named read-outs stand apart in the source and are kept apart here.", "data": [{"smiles": "O=c1[nH]cc(F)c(=O)[nH]1", "note": "[5-Fluorouracil, 5-fluorouracil]", "values": [{"measurement": "IC50", "setting": "[1]", "result": "1 to 85", "unit": "µM"}, {"measurement": "effect on proliferation and viability", "setting": "[2]; non-differentiated, 2D well plate, after 24 h of incubation with the drug, ref Breier et al. 2008a", "result": "inhibited proliferation without affecting viability"}]}, {"smiles": "CC(=O)Nc1ccc(O)cc1", "note": "[Acetaminophen, acetaminophen]", "values": [{"measurement": "IC50", "setting": "ReNcell VM cells [3]; Homo sapiens, ReNcell VM", "result": 2.4, "unit": "mM"}, {"measurement": "viability of the cells below the hepatotoxic range of concentrations", "setting": "ReNcell VM cells [3]; hNSC line, concentrations below ~0.2 – 1 mM", "result": "remains unaffected"}, {"measurement": "viability of the cells below the hepatotoxic range of concentrations", "setting": "[4]; differentiated progeny, concentrations below ~0.2 – 1 mM", "result": "remains unaffected"}, {"measurement": "IC50", "setting": "ReNcell VM cells [5]", "result": 1760, "unit": "µM"}, {"measurement": "toxicity", "setting": "Hep3B", "result": "non-toxic"}]}, {"smiles": "[Cl][Cd][Cl]", "note": "[CdCl, cadmium chloride hydrate]", "values": [{"measurement": "IC50", "setting": "ReNcell VM cells [3]; Non-differentiated, 3D alginate microarray, 24 h exposure + 48 h in medium", "result": 0.00736, "unit": "mM"}]}, {"smiles": "C[C@@H]1C[C@H]2[C@@H]3CCC4=CC(=O)C=C[C@]4(C)[C@@]3(F)[C@@H](O)C[C@]2(C)[C@@]1(O)C(=O)CO", "note": "[Dexamethasone, dexamethasone]", "values": [{"measurement": "IC50", "setting": "ReNcell VM cells [3]; Homo sapiens, ReNcell VM", "result": 2, "unit": "mM"}, {"measurement": "IC50", "setting": "[4]; Homo sapiens, ReNcell VM", "result": 60, "unit": "µM"}, {"measurement": "IC50", "setting": "ReNcell VM cells [5]", "result": 215, "unit": "µM"}, {"measurement": "effect on viability", "setting": "[2]; concentrations of up to 100 μM, ref Breier et al. 2008b", "result": "negligible effect on viability"}]}]}
